Assay results collected from several papers.
Protocols differ between the studies behind these lines.
Target: Casein kinase I isoform delta (CSNK1D, Homo sapiens, UniProt P48730)

| Structure (SMILES) | observed | action | method | tested at | quantity | value |
| --- | --- | --- | --- | --- | --- | --- |
| Cc1nccc(COC(=O)N2C[C@@H]3[C@@H](CNC(=O)c4ccc5[nH]nnc5c4)[C@@H]3C2)n1 | cell-free assay |  | competition with immobilised ligand | 1 µM | remaining binding | 97% |
| CS(=O)(=O)Nc1cccc(-c2csc(NC(=O)CSc3nc4nccnc4c(=O)n3CCc3ccccc3)n2)c1 | enzyme activity | inhibitor |  | 10 µM | inhibition | 10% |
| Nc1ncnc2c1cnn2-c1ccccc1 | cell-free assay |  |  | 0.5 µM | remaining signal | 79.5% |
| CC(C)(C)c1nc2c(s1)c1nc(N)ncc1c1ccc(NS(=O)(=O)c3c(F)cccc3F)c(F)c12 | enzyme activity | inhibitor | radiometric | 1 µM | remaining activity | 79% |
| Nc1ncnc2occ(-c3ccc(NC(=O)Nc4cc(C(F)(F)F)ccc4F)cc3)c12 | cell-free assay | inhibitor |  | 20 µM | remaining signal | 3.9% |
| CN([C@@H]1CCc2c(CC(=O)O)c3cc(S(C)(=O)=O)ccc3n2C1)S(=O)(=O)c1ccc(F)cc1 | cell-free assay |  | competition with immobilised ligand | 1 µM | remaining binding | 100% |
| FC(F)(F)Oc1cccc(-c2cnc3ccc(-c4ccncc4)nn23)c1 | enzyme activity | inhibitor | radiometric | 5 µM | activity vs control | 97% |
| N#CCCc1ccc2c(c1)-c1[nH]c3ccc([N+](=O)[O-])cc3c1CC(=O)N2 | cell-free assay |  |  | 0.5 µM | remaining signal | 97.4% |
| O=C(Nc1cnn(-c2csc(C(=O)NC3COC3)c2)c1)Nc1c(F)cccc1Cl | enzyme activity | inhibitor |  | 5 µM | remaining activity | 117% |
| COc1cc2ncnc(Nc3ccc(Oc4ccccc4)c(C)c3C)c2cc1OC | enzyme activity | inhibitor |  | 1 µM | inhibition | 1% |
| CCN(CC)c1ccc(C2=NNC(=O)CC2C)cc1[N+](=O)[O-] (stereo not shown) | enzyme activity | inhibitor |  | 10 µM | remaining activity | 109% |
| CO[C@H]1CC[C@H](CNc2ccc(S(=O)(=O)NC(=O)c3ccc(N4CCN(CC5=C(c6ccc(Cl)cc6)CC(C)(C)CC5)CC4)cc3Oc3cnc4[nH]ccc4c3)cc2[N+](=O)[O-])CC1 | cell-free assay |  | competition with immobilised ligand | 1 µM | remaining binding | 93% |
| O=C(Cc1cccc(Cl)c1)Nc1nc2ccccc2s1 | cell-free assay |  |  | 10 µM | inhibition | > 60% |
| Cc1ccc(NC(=O)c2ccc(C)c(C(F)(F)F)c2)cc1C#Cc1nn(C2CCC(O)CC2)c2ncnc(N)c12 (stereo not shown) | cell-free assay |  |  | 10 µM | remaining signal | 88% |
| Cc1cc(NC(=O)c2cccc3cc(-c4cccc5[nH]nc(N)c45)ccc23)ccc1F | enzyme activity | inhibitor |  | 0.1 µM | activity vs control | 96% |
| CCCOc1ccc([C@H]2[C@H](C(=O)O)[C@@H](c3ccc4c(c3)OCO4)CN2CC(=O)Nc2c(CC)cccc2CC)cc1 | cell-free assay |  | competition with immobilised ligand | 1 µM | remaining binding | 80% |
| CC/C(=N\NC(=O)NCc1cccc(O)c1)c1ccc(O)c(C)c1O | enzyme activity | inhibitor |  | 0.1 µM | inhibition | 3.7% |
| Cc1ccc(C(=O)Nc2ccc(CN3CCN(C)CC3)c(C(F)(F)F)c2)cc1C#Cc1cnc2cccnn12 | enzyme activity |  |  | 23.5 nM | remaining activity | 100% |
| CC(C)(O)[C@H]1CC[C@H](Nc2ccc3ncc(-c4cccc(C(F)(F)F)c4)n3n2)CC1 | enzyme activity | inhibitor |  | 1 µM | remaining activity | 84.2% |
| CC(=O)N1CCC(c2ccc(C(=O)NC3=NCCN3)cc2C(F)(F)F)CC1 | cell-free assay |  | competition with immobilised ligand | 1 µM | remaining binding | 100% |
| O=C1Nc2ccc(Cl)cc2C1=Cc1cc(Cl)c(O)c(Cl)c1 | cell-free assay |  |  | 0.5 µM | remaining signal | 89.6% |
| CN(c1ccnc(CNc2nc(Nc3ccc4c(c3)CC(=O)N4)ncc2C(F)(F)F)n1)S(C)(=O)=O | cell-free assay |  | competition with immobilised ligand | 1 µM | remaining binding | 100% |
| COc1cc(Nc2cnc(C#N)c(O[C@H](C)CN(C)C)n2)ncc1-c1cnn(C)c1 | enzyme activity | inhibitor | radiometric | 10 µM | remaining activity | 22% |
| COc1cc2c(N3CCN(C(=O)Nc4ccc(OC(C)C)cc4)CC3)ncnc2cc1OCCCN1CCCCC1 | cell-free assay |  |  | 0.5 µM | remaining signal | 90.9% |
| Nc1c(C(=O)NCc2ccc(C(=O)NCCCC3CCCCC3)cc2)cnn1-c1ccccc1 | cell-free assay |  | competition with immobilised ligand | 0.1 µM | remaining binding | 100% |
